Reference: ChEMBL document CHEMBL4266020, “Design, Synthesis, and Antifibrosis Activity in Liver of Nonsecosteroidal Vitamin D Receptor Agonists with Phenyl-pyrrolyl Pentane Skeleton” (J Med Chem, 2018)
Each block holds one compound with its values, some of them ahead of it. The source made the active and inactive calls. The calls are words filed in the database; no cut-off is given here.

Tests used:
Mus musculus [1] = test: Antifibrotic activity in C57BL/6J mouse model of CCl4-induced liver fibrosis assessed as reduction in hydroxyproline levels in liver at 20 ug/kg, po administered 5 times a week via gavage measured at 72 hrs post final CCl4 injection; assay type: functional, organism-based
Method in brief: (§1)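 Same CCl4 mouse model (n=5; 0.5 mL/kg IP in corn oil, 3×/week for 4 weeks; 20 µg/kg oral gavage 5×/week from day 20; sacrifice 72 h after last CCl4). Livers fixed in 4% paraformaldehyde for 24 h, paraffin-embedded, and cut into 5 µm sections. Sections stained with H&E (×100) or Masson's trichrome (×200). Hydroxyproline measured by kit.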

Mus musculus [2] = test: Hepatoprotective activity against CCL4-induced liver damage in C57BL/6J mouse assessed as reduction in serum ALT levels at 20 ug/kg, po administered 5 times a week via gavage measured at 72 hrs post final CCl4 injection; assay type: functional, organism-based
Method in brief: (§2)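 Same CCl4 mouse model (n=5; 0.5 mL/kg IP, 3×/week for 4 weeks; 20 µg/kg gavage 5×/week from day 20; sacrifice 72 h after last CCl4). Serum obtained by centrifugation at 3000 rpm for 15 min at 4°C. ALT, AST, TBA and calcium measured with commercial kits. Mean ± SD.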

[3] = biological target: T1, Vitamin D3 receptor (Homo sapiens) (UniProt P11473); test: Binding affinity to VDR ligand binding domain (unknown origin) at 100 nM by fluorescence polarization assay relative to 1,25(OH)2D3
T1 sequence (whole entry): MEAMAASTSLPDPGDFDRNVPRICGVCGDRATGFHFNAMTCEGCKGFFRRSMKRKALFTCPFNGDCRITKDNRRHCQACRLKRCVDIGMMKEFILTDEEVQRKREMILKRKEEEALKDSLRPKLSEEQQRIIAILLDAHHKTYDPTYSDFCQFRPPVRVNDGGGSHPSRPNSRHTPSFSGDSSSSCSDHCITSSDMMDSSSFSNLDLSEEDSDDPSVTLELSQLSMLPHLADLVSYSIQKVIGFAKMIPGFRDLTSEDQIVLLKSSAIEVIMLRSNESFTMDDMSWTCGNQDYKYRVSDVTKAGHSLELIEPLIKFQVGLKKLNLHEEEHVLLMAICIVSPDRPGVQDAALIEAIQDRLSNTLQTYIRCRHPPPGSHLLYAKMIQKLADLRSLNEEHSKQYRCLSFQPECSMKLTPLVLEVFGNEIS

Mus musculus [4] = test: Hepatoprotective activity against CCL4-induced liver damage in C57BL/6J mouse assessed as reduction in serum AST levels at 20 ug/kg, po administered 5 times a week via gavage measured at 72 hrs post final CCl4 injection; assay type: functional, organism-based; method in brief: as §2
Mus musculus [5] = test: Hepatoprotective activity against CCL4-induced liver damage in C57BL/6J mouse assessed as reduction in serum TBA levels at 20 ug/kg, po administered 5 times a week via gavage measured at 72 hrs post final CCl4 injection; assay type: functional, organism-based; method in brief: as §2
[6] = biological target: T1, Vitamin D3 receptor (Homo sapiens); test: Agonist activity at VDR in human LX2 cells assessed as inhibition of TGFbeta1-induced collagen-1 synthesis at 100 nM after 24 hrs by ELISA relative to 1,25(OH)2D3
[7] = biological target: T1, Vitamin D3 receptor (Homo sapiens); test: Transactivation of VDR in human LX2 cells assessed as inhibition of TGFbeta1-induced ACTA2 mRNA expression at 100 nM after 24 hrs by Q-PCR analysis; assay type: cell-based
Method in brief: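 LX-2 cells cultured with 100 nM compound for 24 h. ACTA2 mRNA measured by SYBR Green Q-PCR, normalized to U36B4 (human internal control).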

[8] = biological target: T1, Vitamin D3 receptor (Homo sapiens); test: Transactivation of VDR (unknown origin) expressed in HEK293 cells co-transfected with human RXRalpha after 24 hrs by dual luciferase reporter gene assay; assay type: cell-based
Method in brief: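 HEK293 cells at 85-90% confluence transfected per well with 140 ng TK-SPP×3-Luc reporter, 20 ng pCMX-Renilla, 30 ng pENTER-CMV-hRXRα and 100 ng pCMX-VDR. Compounds added 8 h after transfection. Dual-luciferase assay run 24 h later, firefly normalized to Renilla, three experiments.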

[9] = biological target: T1, Vitamin D3 receptor (Homo sapiens); test: Transactivation of VDR in human LX2 cells assessed as inhibition of TGFbeta1-induced alpha-SMA protein levels at 100 nM after 24 hrs by Western blot analysis; assay type: cell-based
Method in brief: (§3)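 LX-2 cells cultured 24 h with 100 nM compound in TGFβ1-treated cells. Proteins separated on 10% SDS-PAGE, transferred to PVDF, and α-SMA or collagen I bands detected by infrared scanning.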

[10] = biological target: T1, Vitamin D3 receptor (Homo sapiens); test: Transactivation of VDR in human LX2 cells assessed as inhibition of TGFbeta1-induced collagen 1 protein levels at 100 nM after 24 hrs by Western blot analysis; assay type: cell-based; method in brief: as §3
Mus musculus [11] = test: Antifibrotic activity in C57BL/6J mouse model of CCl4-induced liver fibrosis assessed as reduction in COL1A1 mRNA expression in liver at 20 ug/kg, po administered 5 times a week via gavage measured at 72 hrs post final CCl4 injection by Q-PCR analysis; assay type: functional, organism-based
Mus musculus [12] = test: Antifibrotic activity in C57BL/6J mouse model of CCl4-induced liver fibrosis assessed as decrease in alpha-SMA expression in liver at 20 ug/kg, po administered 5 times a week via gavage measured at 72 hrs post final CCl4 injection by IHC-staining based assay; assay type: functional, organism-based
Mus musculus [13] = test: Antifibrotic activity in C57BL/6J mouse model of CCl4-induced liver fibrosis assessed as reduction in collagen accumulation in liver at 20 ug/kg, po administered 5 times a week via gavage measured at 72 hrs post final CCl4 injection by hematoxylin-eosin staining based assay; assay type: functional, organism-based; method in brief: as §1
Homo sapiens [14] = organism: Homo sapiens; test: Inhibition of TGFbeta1-mediated collagen-1 activation in human LX2 cells at 100 nM after 24 hrs in presence of VDR siRNA by Western blot analysis; assay type: functional, cell-based
Method in brief: (§4)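 LX-2 cells transfected with VDR-directed or scrambled siRNA (50 nM, Lipofectamine 2000), cultured 24 h, then treated 24 h with 100 nM compound, TGFβ1 (1 ng/mL), or both. VDR, α-SMA and collagen I measured by western blot (10% SDS-PAGE, PVDF).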

Mus musculus [15] = test: Antifibrotic activity in C57BL6/J mouse model of CCl4-induced liver fibrosis assessed as reduction in collagen accumulation in liver at 20 ug/kg, po administered 5 times a week via gavage measured at 72 hrs post final CCl4 injection by Masson's trichrome-staining based assay; assay type: functional, organism-based; settings: C57BL/6J; method in brief: as §1
[16] = Oral bioavailability in Sprague-Dawley rat at 20 mg/kg by HPLC analysis; assay type: ADME, organism-based; settings: in vivo
Mus musculus [17] = test: Antifibrotic activity in C57BL/6J mouse model of CCl4-induced liver fibrosis assessed as decrease in alpha-SMA expression in liver at 20 ug/kg, po administered 5 times a week via gavage measured at 72 hrs post final CCl4 injection by Q-PCR analysis; assay type: functional, organism-based
Mus musculus [18] = test: Induction of serum calcium levels in CCL4-induced C57BL/6J mouse liver damage model at 20 ug/kg, po administered 5 times a week via gavage measured at 72 hrs post final CCl4 injection; assay type: organism-based; settings: in vivo, 0.02 mg/kg; method in brief: as §2
Mus musculus [19] = test: Effect on Trpv6 mRNA expression in CCL4-induced C57BL/6J mouse liver damage model at 20 ug/kg, po via gavage measured on day 3 and 7 by Q-PCR analysis; assay type: ADME, organism-based; settings: in vivo, 0.02 mg/kg
Mus musculus [20] = test: Antifibrotic activity in C57BL/6J mouse model of CCl4-induced liver fibrosis assessed as increase in CYP24A1 expression in liver at 20 ug/kg, po administered 5 times a week via gavage measured at 72 hrs post final CCl4 injection by Q-PCR analysis; assay type: functional, organism-based
[21] = biological target: T1, Vitamin D3 receptor (Homo sapiens); test: Agonist activity at VDR in human LX2 cells assessed as upregulation of TGFbeta1-induced CYP24A1 mRNA expression after 24 hrs by Q-PCR method; assay type: cell-based
Homo sapiens [22] = organism: Homo sapiens; test: Inhibition of TGFbeta1-mediated alphaSMA expression in human LX2 cells at 100 nM after 24 hrs in presence of VDR siRNA by Western blot analysis; assay type: functional, cell-based; method in brief: as §4
[23] = Half life in Sprague-Dawley rat at 20 mg/kg, po by HPLC analysis; assay type: ADME, organism-based; settings: in vivo

- Activity [3]: 93%
- collagen-1 synthesis inhibition relative to 1,25(OH)2D3 (%) [6]: 95%
Structure (SMILES): C=C1/C(=C\C=C2/CCC[C@]3(C)[C@@H]([C@H](C)/C=C/[C@@H](O)C4CC4)CC[C@@H]23)C[C@@H](O)C[C@@H]1O
- Activity (Mus musculus [1]): Active
- Activity (Mus musculus [2]): Active
- Activity (Mus musculus [4]): Active
- Activity (Mus musculus [5]): Active

- inhibition [7]: inactive
- Activity [3]: 43%
- Activity [8]: Dose-dependent effect
- collagen-1 synthesis inhibition relative to 1,25(OH)2D3 (%) [6]: 150%
Structure (SMILES): CCn1c(C(=O)NCC(C)(C)O)ccc1C(CC)(CC)c1ccc(OCC(O)CO)c(C)c1 (stereo unspecified)

- Activity [3]: 20%
- collagen-1 synthesis inhibition relative to 1,25(OH)2D3 (%) [6]: 73%
Structure (SMILES): CCn1cc(C(CC)(CC)c2ccc(OC(=O)[C@H](C)N)c(C)c2)cc1C(=O)NCC(C)(C)O

- Activity [3]: 27%
- collagen-1 synthesis inhibition relative to 1,25(OH)2D3 (%) [6]: 71%
Structure (SMILES): CCn1c(C(=O)NCC2CC2)ccc1C(CC)(CC)c1ccc(OCC(O)CO)c(C)c1 (stereo unspecified)

- inhibition [9]: Active
- inhibition [10]: Active
- Activity [3]: 39%
- Activity [8]: Dose-dependent effect
- collagen-1 synthesis inhibition relative to 1,25(OH)2D3 (%) [6]: 133%
Structure (SMILES): CCn1cc(C(CC)(CC)c2ccc(OCC(O)CO)c(C)c2)cc1C(=O)NCC(F)(F)F (stereo unspecified)

- inhibition [7]: inactive
- Activity [3]: 45%
- Activity [8]: Dose-dependent effect
Structure (SMILES): CCn1c(C(=O)NCC(C)(C)C)ccc1C(CC)(CC)c1ccc(OCC(O)CO)c(C)c1 (stereo unspecified)

- Activity [3]: 37%
- collagen-1 synthesis inhibition relative to 1,25(OH)2D3 (%) [6]: 135%
Structure (SMILES): CCn1c(C(=O)NCC(F)(F)F)ccc1C(CC)(CC)c1ccc(OCC(O)CO)c(C)c1 (stereo unspecified)

- Activity [3]: 30%
- collagen-1 synthesis inhibition relative to 1,25(OH)2D3 (%) [6]: 80%
Structure (SMILES): CCn1cc(C(CC)(CC)c2ccc(OC(=O)CCC(=O)O)c(C)c2)cc1C(=O)NCC(C)(C)O

- inhibition [9]: Active
- inhibition [10]: Active
- inhibition [7]: Active
- bioavailability [16]: 29.3%
- Activity [3]: 62%
- Activity [21]: Active
- Activity [8]: Dose-dependent effect
- half-life [23]: 6.57 h
Structure (SMILES): CCn1cc(C(CC)(CC)c2ccc(OCC(O)CO)c(C)c2)cc1C(=O)NCC(C)(C)O (stereo unspecified)
- Activity (Mus musculus [11]): Active
- Activity (Mus musculus [12]): Active
- Activity (Mus musculus [13]): Active
- inhibition (Homo sapiens [14]): inactive
- Activity (Mus musculus [1]): Active
- Activity (Mus musculus [15]): Active
- Activity (Mus musculus [17]): Active
- Activity (Mus musculus [18]): Non-Toxic
- Activity (Mus musculus [19]): Non-Toxic
- Activity (Mus musculus [2]): Active
- Activity (Mus musculus [20]): Active
- Activity (Mus musculus [4]): Active
- Activity (Mus musculus [5]): Active
- inhibition (Homo sapiens [22]): inactive

- Activity [3]: 22%
- collagen-1 synthesis inhibition relative to 1,25(OH)2D3 (%) [6]: 66%
Structure (SMILES): CCn1cc(C(CC)(CC)c2ccc(OC(=O)CCN)c(C)c2)cc1C(=O)NCC(C)(C)O

- Activity [3]: 21%
- collagen-1 synthesis inhibition relative to 1,25(OH)2D3 (%) [6]: 70%
Structure (SMILES): CCCCCNC(=O)c1ccc(C(CC)(CC)c2ccc(OCC(O)CO)c(C)c2)n1CC (stereo unspecified)

- Activity [3]: 30%
- collagen-1 synthesis inhibition relative to 1,25(OH)2D3 (%) [6]: 90%
Structure (SMILES): CCn1cc(C(CC)(CC)c2ccc(OCCCCC(=O)O)c(C)c2)cc1C(=O)NCC(C)(C)O

- Activity [3]: 31%
- collagen-1 synthesis inhibition relative to 1,25(OH)2D3 (%) [6]: 119%
Structure (SMILES): CCn1cc(C(CC)(CC)c2ccc(OCC(O)CO)c(C)c2)cc1C(=O)NCC(C)(C)C (stereo unspecified)

- Activity [3]: 16%
- collagen-1 synthesis inhibition relative to 1,25(OH)2D3 (%) [6]: 51%
Structure (SMILES): CCCCCNC(=O)c1cc(C(CC)(CC)c2ccc(OCC(O)CO)c(C)c2)cn1CC (stereo unspecified)

- bioavailability [16]: 30.8%
- half-life [23]: 7.55 h
Structure (SMILES): C=C1/C(=C\C=C2/CCC[C@]3(C)[C@@H]([C@H](C)CCCC(C)(C)O)CC[C@@H]23)C[C@@H](O)C[C@@H]1O [CALCITRIOL]
- Activity (Mus musculus [1]): Active
- Activity (Mus musculus [2]): Active
- Activity (Mus musculus [4]): Active
- Activity (Mus musculus [5]): Active

- Activity [3]: 32%
- collagen-1 synthesis inhibition relative to 1,25(OH)2D3 (%) [6]: 112%
Structure (SMILES): CCn1cc(C(CC)(CC)c2ccc(OCCCC(=O)O)c(C)c2)cc1C(=O)NCC(C)(C)O
